The record followed here is ChEMBL document CHEMBL4732244, “A new class of α-ketoamide derivatives with potent anticancer and anti-SARS-CoV-2 activities” (Eur J Med Chem, 2021).

A short description of data set [1]: Cytotoxicity in African green monkey Vero E6 cells assessed as reduction in cell viability after 48 hrs by Celltiter Glo luminescent assay. In kind it is cell-based. To be noted: chlorocebus aethiops, vero e6, 48 h. The gist of the method:
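CellTiter-Glo viability: Vero E6 cells at 2 × 10^4 cells/well were exposed to serially diluted compound for 48 h. Luminescence was read 10 min after substrate addition. CC50 was derived by curve fitting.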

For data set [2], the system named is SARS-CoV-2. The data set can be described thus: Antiviral activity against SARS coronavirus 2 infected in Vero E6 cells assessed as plague reduction measured after 1 hr. In kind it is functional, organism-based. The note with it: Severe acute respiratory syndrome coronavirus 2, Vero C1008, 1 h.
Data set [3] concerns RPMI-8226. The data set can be described thus: Anticancer activity against human RPMI8226 cells assessed as cell viability measured after 72 hrs by MTT assay. In kind it is functional, cell-based. To be noted: RPMI-8226, 72 h. The gist of the method:
(§1)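 MTS growth assay after 72 h compound exposure. RPMI8226 (1×10^4/well), THP-1 and Ramos (5×10^4/well) were cultured in RPMI 1640 with 10% FBS. MGC-803, HeLa and SW480 (5×10^3/well) were cultured in DMEM with 10% FBS. All at 37 °C, 5% CO2. MTS was added for 3 h at 37 °C and OD read at 490 nm. IC50 from 7 concentrations; triplicate wells, three independent experiments.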

The subject of data set [4] is HeLa. Nature of the data set: Anticancer activity against human HeLa cells assessed as cell viability measured after 72 hrs by MTT assay. Type of data set: functional, cell-based. The gist of the method: as §1
In data set [5] the test system is MGC-803. Nature of the data set: Anticancer activity against human MGC-803 cells assessed as cell viability measured after 72 hrs by MTT assay. In kind it is functional, cell-based. The note with it: MGC-803, 72 h. The gist of the method: as §1
Data set [6] has as its system Ramos. The data set can be described thus: Anticancer activity against human Ramos cells assessed as cell viability measured after 72 hrs by MTT assay. Type of data set: functional, cell-based. In outline:
as §1

Data set [7] deals with THP-1. Nature of the data set: Anticancer activity against human THP-1 cells assessed as cell viability measured after 72 hrs by MTT assay. Type of data set: functional, cell-based. The note with it: THP-1, 72 h. The gist of the method: as §1
In data set [8] the test system is SW480. Nature of the data set: Anticancer activity against human SW480 cells assessed as cell viability measured after 72 hrs by MTT assay. The note with it: SW480, 72 h. Type of data set: functional, cell-based. In outline: as §1

As to `COc1ccc(C[C@H](NC(=O)[C@H](C)NC(=O)CN2CCOCC2)C(=O)N[C@@H](Cc2ccccc2)C(=O)C(=O)Nc2ccccc2)cc1`, the Activity result in data set [1] is “Non-Toxic”. In addition, the EC50 in data set [2] was 1280 nM.
Consider `CC(C)C[C@H](NC(=O)OCc1ccccc1)C(=O)N[C@@H](CC(C)C)C(=O)N[C@@H](CC(C)C)C(=O)C(=O)Nc1ccccc1`, for which the IC50 in data set [3] turned out to be 67.8 nM; in data set [4] it was 288 nM; in data set [5], 119 nM; in data set [6], 53.6 nM; in data set [7], 88.1 nM; in data set [8], 106 nM.
Consider `COc1ccc(C[C@H](NC(=O)[C@H](C)NC(=O)c2ccc(-c3ccc(C(C)=O)cc3)o2)C(=O)N[C@@H](CC(C)C)C(=O)C(=O)Nc2ccccc2)cc1`, for which the IC50 in data set [3] stood at 475 nM; in data set [4] it was 3200 nM; in data set [5] it was 1160 nM; in data set [6] it was 428 nM; in data set [7], 475 nM; in data set [8] it was 2000 nM.
`CCc1cccc(NC(=O)C(=O)[C@H](CC(C)C)NC(=O)[C@H](CC(C)C)NC(=O)[C@H](CC(C)C)NC(=O)OCc2ccccc2)c1`: the IC50 in data set [3] turned out to be 40.4 nM; in data set [4] it was 212 nM; in data set [5] it was 78.5 nM; in data set [6] it was 45.7 nM; in data set [7] it was 71.1 nM; in data set [8] it was 82.9 nM.
On to `CC(=O)c1cccc(NC(=O)C(=O)[C@H](CC(C)C)NC(=O)[C@H](Cc2c[nH]c3ccccc23)NC(=O)[C@H](CC(C)C)NC(=O)OCc2ccccc2)c1`, for which the IC50 in data set [3] is 91 nM; in data set [5], 88.8 nM; in data set [6] it was 38.4 nM; in data set [7], 78.1 nM; in data set [8], 94.2 nM.
Consider `COc1cc(NC(=O)C(=O)[C@H](CC(C)C)NC(=O)[C@H](CC(C)C)NC(=O)[C@H](CC(C)C)NC(=O)OCc2ccccc2)cc(OC)c1`, for which the IC50 in data set [3] is 37.6 nM; in data set [4] it was 120 nM; in data set [5], 68.5 nM; in data set [6], 26.9 nM; in data set [7] it was 70.7 nM; in data set [8] it was 72.5 nM.
On to `COc1ccc(C[C@H](NC(=O)[C@H](C)NC(=O)c2ccc(-c3ccccc3)cc2)C(=O)N[C@@H](CC(C)C)C(=O)C(=O)Nc2ccccc2)cc1`, for which the IC50 in data set [3] came out at 455 nM; in data set [4], 8700 nM; in data set [5] it was 2020 nM; in data set [6] it was 464 nM; in data set [7] it was 568 nM; in data set [8], 2440 nM.
